Source: PMC10043961 (Biomedicine & Pharmacotherapy, 2023)
Several values for one entry are separate records, joined by “and”; a condition that tells them apart may be missing. Identical values can stand only once. Entries after “also recorded” stand apart in the source; their conditions may differ. Like-named read-outs stand apart in the source and are kept apart here.

How the values were obtained:
[1] = data from DrugBank ref 49; cited from earlier work
[2] = system: SARS-CoV-2 double-stranded RNA; format: cell-based
Vero E6 cells [3] = conditions: for Drug-induced toxicity, LDH release (in words): Vero E6, 24 h; for Effect on cellular ATP levels (in words): Vero E6, Cell Titer Glo
[4] = system: pyrimidine synthesis (DHODH) in Vero E6 cells; assay: Metabolomic analysis of Vero E6 cells, de novo pyrimidine synthesis; format: cell-based; conditions: 24 h; for Pyrimidine synthesis, UMP levels (in words): Vero E6, 10 µM
Procedure, shortened: (§1)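 Vero E6 cells at 80% confluence were treated for 24 h with test compound (1, 5 or 10 µM) in regular culture medium, with DMSO as vehicle. Cells were washed with ice-cold PBS and scraped into ice-cold 80% methanol for LC-MS metabolomics. Metabolites were matched to an in-house database (10 ppm mass, 0.5 min retention time tolerance), and peak integration was manually curated.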

[5] = system: purine synthesis pathway in Vero E6 cells; assay: Metabolomic analysis of Vero E6 cells, purine synthesis pathway; format: cell-based; conditions: Vero E6, 1 and 5 µM
Procedure, shortened: as §1

[6] = system: ecto-5′-nucleotidase (NT5E) or (CD73); assay: Western blot of NT5E; format: cell-based
Procedure, shortened: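 Vehicle- and test compound-treated cells were lysed in RIPA buffer with protease inhibitors, and protein was measured by BCA in triplicate. Lysates were separated by SDS-PAGE and transferred to nitrocellulose. Membranes were blocked in 5% skim milk/TBS and probed with anti-NT5E/CD73 primary antibody.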

[7] = cited from earlier work
[8] = system: SARS-CoV-2 viral clearance; conditions: patients hospitalized with COVID-19 ref 62; cited from earlier work
in vitro = conditions: human
[9] = system: SARS-CoV-2 double-stranded RNA; format: cell-based; remark: listed apart in the source
Vero E6 cells [10] = conditions: Vero E6, 1–10 µM, 24 h
[11] = Mouse pharmacokinetics: plasma and epithelial lining fluid; format: in vivo, mice
Procedure, shortened: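 Female 6-week-old CD1 mice were dosed PO once daily for 7 days. […] Plasma and BAL were assayed by LC-MS/MS against spiked standard curves. ELF levels came from urea normalization (VELF = VBAL × UreaBAL/Ureaplasma). Free drug was calculated as total × fraction unbound from rapid equilibrium dialysis.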

[12] = system: SARS-CoV-2 (USA-WA1/2020); format: cell-based
SARS-CoV-2 [13] = format: cell-based
SARS-CoV-2 Mpro [14] = molecular target: T1, SARS-CoV-2 Mpro (Severe acute respiratory syndrome coronavirus 2, UniProt P0DTD1); assay: biochemical; conditions: for IC50: IC50 against Mpro activity
SARS-CoV-2 [15] = assay: microbe, parasite or virus in culture; format: cell-based; conditions: Severe acute respiratory syndrome coronavirus 2, Vero
[16] = system: SARS-CoV-2 (USA-WA1/2020); assay: microbe, parasite or virus in culture; format: cell-based; conditions: for EC50: Severe acute respiratory syndrome coronavirus 2, Huh7.5, read-out: EC50(µM) (R^2); for IC50: Severe acute respiratory syndrome coronavirus 2, Huh7.5, read-out: IC50, inhibitory viral replication concentration at 50%
SARS-CoV-2 Mpro [17] = molecular target: T1, SARS-CoV-2 Mpro; format: binding
[18] = read-out: Inhibition of Mpro activity
[19] = mice, 10 mg/kg PO daily for 7 days, 10 mg/kg

Structure (SMILES): O=C1C(O)=C([C@H]2CC[C@H](c3ccc(Cl)cc3)CC2)C(=O)c2ccccc21 [Atovaquone]
- Protein bound [1]: > 99.9%
- dsRNA staining compared to DMSO-treated control cells [2]: striking reduction in dsRNA staining
- Drug-induced toxicity, LDH release (in words) (Vero E6 cells [3]): did not elicit substantial LDH release
- Pyrimidine synthesis, UMP levels versus orotate and dihydroorotate (in words) ([4]; Vero E6, 1 µM and 5 µM): does not inhibit pyrimidine synthesis
- Pyrimidine synthesis, UMP levels (in words) [4]: significant depletion in UMP levels
- Pyrimidine synthesis, UMP levels (in words) ([4]; listed as atovaquone): significant inhibition in pyrimidine synthesis
- Free guanosine, inosine and adenosine levels (in words) [5]: downregulation of adenosine, guanosine, and inosine levels
- Free guanosine, inosine and adenosine levels (in words) ([5]; listed as atovaquone): significant depletion
- NT5E protein expression, quantification (in words) ([6]; 5 µM): significant decrease
- NT5E expression (in words) ([6]; atovaquone treated cells): significantly downregulated
- serum levels [7]: > 40 µM
- primary endpoint: effect on SARS-CoV-2 viral clearance compared with placebo [8]: did not meet the primary endpoint
- CC50 (in vitro): > 100 µM
- dsRNA staining compared to DMSO-treated control cells [9]: striking reduction in dsRNA staining
- Phospholipidosis, NBD-PE (in words) (Vero E6 cells [10]): did not show phospholipidosis
- Cmax in mice compared to BID dosing in HIV infected volunteers ([11]; mice 20 mg/kg PO daily for 7 days versus human values of ref 57): 2–5 fold
- peak total plasma concentration ([11]; mice, 20 mg/kg PO daily for 7 days): 100 µg/mL
- peak free epithelial lining fluid (ELF) concentration ([11]; mice, 20 mg/kg PO daily for 7 days, urea normalized, 20 mg/kg): 70 nM
- peak free plasma level ([11]; mice, 20 mg/kg PO daily for 7 days, 20 mg/kg): ~44 nM
- half-life ([11]; mouse, in vivo): 18 to 38 h
- Antiviral effect on SARS-CoV-2 replication (in words) [12]: dose-dependent inhibition
- Viral replication in the presence of uridine (in words) (SARS-CoV-2 [13]): significant inhibition for viral replication regardless the uridine concentration
- inhibition at 50 µM (SARS-CoV-2 Mpro [14]; read-out: Inhibitory effect on Mpro activity): ~35%
- IC50 (SARS-CoV-2 [15]): 0.02 µM
- EC50 [16]: 6.2 µM
- IC50 [16]: 6.8 µM

Structure (SMILES): COc1ccccc1Oc1c(NS(=O)(=O)c2ccc(C(C)(C)C)cc2)nc(-c2ncccn2)nc1OCCO [Bosentan]
- Drug-induced toxicity, LDH release (in words) (Vero E6 cells [3]): minimal impact
- Effect on cellular ATP levels (in words) (Vero E6 cells [3]): minimal impact
- Antiviral effect on SARS-CoV-2 replication (in words) [12]: modest dose-dependent antiviral effects

Structure (SMILES): COc1cccc2c1C(=O)c1c(O)c3c(c(O)c1C2=O)C[C@@](O)(C(C)=O)C[C@@H]3O[C@H]1C[C@H](N)[C@H](O)[C@H](C)O1 [Daunorubicin]
- Drug-induced toxicity, LDH release (in words) (Vero E6 cells [3]): toxic to cells at high doses
- Antiviral effect on SARS-CoV-2 replication (in words) [12]: dose-dependent inhibition

Structure (SMILES): CCCCc1oc2ccc(NS(C)(=O)=O)cc2c1C(=O)c1ccc(OCCCN(CCCC)CCCC)cc1 [Dronedarone]
- Drug-induced toxicity, LDH release (in words) (Vero E6 cells [3]): particularly toxic at IC50 concentrations
- CC50 (in vitro): 20.2 µM
- Antiviral effect on SARS-CoV-2 replication (in words) [12]: dose-dependent inhibition
- Inhibition of Mpro activity (in words) (SARS-CoV-2 Mpro [14]): significant inhibition
- IC50 (SARS-CoV-2 Mpro [14]): 18 µM
- inhibition at 50 µM (SARS-CoV-2 Mpro [14]; [18]): 50%
- EC50 [16]: 0.38 µM
- IC50 [16]: 0.38 µM

Structure (SMILES): CCN(CC)C(=O)/C(C#N)=C/c1cc(O)c(O)c([N+](=O)[O-])c1 [Entacapone]
- Mpro covalently modified (SARS-CoV-2 Mpro [17]): 15–20%
- Antiviral effect on SARS-CoV-2 replication (in words) [12]: did not elicit a reproducible antiviral effect
- Inhibition of Mpro activity (in words) (SARS-CoV-2 Mpro [14]): significant inhibition
- IC50 (SARS-CoV-2 Mpro [14]): 9 µM and 9.04 µM
- inhibition at 50 µM (SARS-CoV-2 Mpro [14]; [18]): 50%

Structure (SMILES): COC(=O)Nc1nc2ccc(C(=O)c3ccccc3)cc2[nH]1 [Mebendazole]
- Drug-induced toxicity, LDH release (in words) (Vero E6 cells [3]): absence of overt toxicity
- peak plasma levels of patients ([7]; patients receiving 10 mg/kg every 6 h (total 40 mg/kg/day) ref 60): 0.3 to 1.69 µM
- CC50 (in vitro): > 100 µM
- time of maximum total plasma concentration after the last dose ([11]; mice, 10 mg/kg PO daily for 7 days): ≤ 90 min
- maximum total plasma concentration [11, 19]: 697.67 ng/mL and 2.36 µM
- peak free drug level in ELF [11, 19]: ~550 ng/mL and ~1.8 µM
- Antiviral effect on SARS-CoV-2 replication (in words) [12]: dose-dependent inhibition
- Inhibition of Mpro activity (in words) (SARS-CoV-2 Mpro [14]): significant inhibition
- IC50 (SARS-CoV-2 Mpro [14]): 19 µM and 19.9 µM
- Antiviral activity in Huh7.5 cells (in words) [16]: lacks strong inhibitory activity; also recorded: less effective

Structure (SMILES): O=C1c2c(O)ccc(O)c2C(=O)c2c(NCCNCCO)ccc(NCCNCCO)c21 [Mitoxantrone]
- Drug-induced toxicity, LDH release (in words) (Vero E6 cells [3]): did not elicit substantial LDH release
- Antiviral effect on SARS-CoV-2 replication (in words) [12]: dose-dependent inhibition

Structure (SMILES): C[C@@H]1O[C@@H](O[C@H]2C[C@@H](O)[C@]3(CO)[C@H]4[C@H](O)C[C@]5(C)[C@@H](C6=CC(=O)OC6)CC[C@]5(O)[C@@H]4CC[C@]3(O)C2)[C@H](O)[C@H](O)[C@H]1O [Ouabain]
- Drug-induced toxicity, LDH release (in words) (Vero E6 cells [3]): absence of overt toxicity
- CC50 (in vitro): > 100 µM
- Antiviral effect on SARS-CoV-2 replication (in words) [12]: dose-dependent inhibition
- IC50 against SARS-CoV-2 (in words) [12]: low nanomolar range
- EC50 [16]: 0.07 µM
- IC50 [16]: 0.075 µM

Structure (SMILES): C=C[C@H]1C[N@@]2CC[C@H]1C[C@@H]2[C@@H](O)c1ccnc2ccc(OC)cc12 [Quinidine]
- Drug-induced toxicity, LDH release (in words) (Vero E6 cells [3]): minimal impact
- Effect on cellular ATP levels (in words) (Vero E6 cells [3]): minimal impact
- Antiviral effect on SARS-CoV-2 replication (in words) [12]: modest dose-dependent antiviral effects

Structure (SMILES): COc1cccc(-c2ccc(NC(=O)C3=C(C(=O)O)CCC3)c(F)c2)c1 [vidofludimus]
- Viral replication in the presence of uridine (in words) (SARS-CoV-2 [13]): inhibitory activity was reversed with addition of uridine; also recorded: activity changed based on the uridine addition
